From PubChem BioAssay
MBD2 inh: inhibitors of MBD2 binding to methylated DNA, primary screen, biochemical, TR-FRET, DNA-binding domain, human | MBD2 binding to methylated oligonucleotide | Methyl-CpG-binding domain protein 2 (Homo sapiens), Q9UBB5 | 370,000 tested, 0.31% active | AID 686964, 2013 | inhibition, % at 4.4 µM; in the data active means inhibition above about 13%
Target sequence (Q9UBB5 whole entry, looked up, the tested form may be a part): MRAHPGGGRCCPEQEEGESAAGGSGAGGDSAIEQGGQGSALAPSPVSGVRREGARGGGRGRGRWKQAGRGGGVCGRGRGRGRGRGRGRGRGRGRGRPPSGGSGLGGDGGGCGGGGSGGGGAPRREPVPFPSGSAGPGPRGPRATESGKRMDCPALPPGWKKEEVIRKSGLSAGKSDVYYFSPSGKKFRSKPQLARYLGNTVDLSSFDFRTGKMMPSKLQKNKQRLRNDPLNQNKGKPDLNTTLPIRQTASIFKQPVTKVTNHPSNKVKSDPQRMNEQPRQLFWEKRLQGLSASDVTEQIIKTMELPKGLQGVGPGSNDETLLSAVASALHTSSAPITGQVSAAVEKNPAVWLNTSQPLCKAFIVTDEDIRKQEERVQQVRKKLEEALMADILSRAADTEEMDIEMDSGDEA
LEDGF integ inh: blockers of LEDGF/p75-dependent integrase strand transfer – biochemical, TR-FRET, high throughput, primary screen; HIV-1 integrase (with human LEDGF/p75); TR-FRET IN-LEDGF/p75 DNA integration, Eu/Cy5; inhibition, % at 3.7 µM; 370,000 tested, 0.64% active;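 active means inhibition above the screen-wide mean plus 3 SD, cut at about 13% in these data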;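 further: signal is the Cy5 over europium emission ratio at 671 and 618 nm; 0% = plate median of compound wells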
CASP6 VEID inh: human caspase-6 inhibitors, primary screen, biochemical, VEID-R110 fluorescence, single point, set 2 | inhibition, % at 12.5 µM | AID 686996, 2013 | purified caspase-6, Z-VEID-R110 cleavage fluorescence | P55212 | 350,000 tested, 0.53% active;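 active means mean inhibition across replicates at least about 35%, with every replicate also reaching that limit, limit read from the data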;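 further: 0% = median of neutral control wells and 100% = no fluorescence left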
NSD2 HMT inh: NSD2 histone methyltransferase inhibitors, primary screen, biochemical, AlphaScreen, single concentration, set 2; Histone-lysine N-methyltransferase NSD2 (Homo sapiens), O96028; AID 743445, 2014; NSD2 peptide methylation, 120 min; 310,000 tested, 0.54% active; inhibition, % at 12.5 µM; in the data active means inhibition above about 50%
TDP2 absorb: human TDP2 enzyme inhibitors, primary screen, biochemical, epi absorbance, recombinant enzyme; Tyrosyl-DNA phosphodiesterase 2 (Homo sapiens), O95551; T5PNP hydrolysis, p-nitrophenol absorbance 415 nm; inhibition, % at 12.8 µM; 370,000 tested, 0.34% active; AID 720702, 2013;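 active means inhibition above the mean of all tested compounds plus 3 SD, set per campaign, cut at about 25% in these data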;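 further: 0% = DMSO with enzyme and 100% = buffer with substrate but no TDP2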
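Evaluation: % inhibition relative to enzyme-containing and enzyme-free wells. Material: recombinant human TDP2. Benchmarks: enzyme-free and DMSO wells. Timing: enzyme reaction with compound for 2 h at 37 °C. Compound dosing: 12.8 µM only. Measured by: p-Nitrophenol epi absorbance. Reagent: T5PNP substrate at 5 mM, a TopII-DNA adduct mimic. Replication: single well per compound.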
UHRF1 MBD2 ctr: UHRF1 methylated DNA binding inhibitors, primary screen, counter-screen for MBD2 inhibitor project, biochemical, TR-FRET, human UHRF1, single concentration; UHRF1 binding to methylated oligo; 370,000 tested, 0.75% active; inhibition, % at 4.4 µM; E3 ubiquitin-protein ligase UHRF1 (Homo sapiens), Q96T88; in the data active means inhibition above about 21%;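 further: UHRF1 SRA domain binding a hemimethylated CpG hairpin DNA probe; 0% = median of test compound wells and 100% = reference inhibitor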
AlphaScreen art: AlphaScreen signal interference with preloaded methylated product, dose response, artefact control for NSD2 inhibitor project, biochemical, cherry-picked samples. AlphaScreen artifact counterscreen, preloaded methylated H4 peptide. shares compounds with NSD2 HMT inh. 1,500 tested, 9.4% active. AC35, µM (series often up to 10 µM), without a hit: at the top dose activity change, negative = signal loss; call rule not given here
The depositor's hits bear a star; / = no result given. An excerpt weighted towards active compounds, which were near 1.8% of everything screened.

SMILES	MBD2 inh	LEDGF integ inh	CASP6 VEID inh	NSD2 HMT inh	TDP2 absorb	UHRF1 MBD2 ctr	AlphaScreen art
O=C1CCCC(O)=C1N=Nc1cccc(C(=O)O)c1	1	5	37*	69*	-9	21*	-2%
CNC(=O)c1ccc(-c2cc(C(F)(F)F)nn2C)s1	4	-1	1	60*	-1	0	-2%
O=C(O)c1cc([N+](=O)[O-])ccc1NCCO	-2	-6	/	4	-3	1	/
CCN(CC)CCCNc1cc(C)nc2cc(-c3cccs3)nn12	5	-1	-3	62*	7	3	1%
CN1C(=O)c2cc(NC(=O)Cc3cccs3)ccc2OC[C@@H]2O[C@@H](CC(=O)O)CC[C@H]21	/	/	-3	/	/	/	/
Cc1ccc(S(=O)(=O)c2ccc(Cl)cc2)cc1S(=O)(=O)N1CCOCC1	-3	3	/	116*	-5	2	1%
CCOC(=O)c1c(C)oc2c1C(=O)c1ccccc1C2=O	-1	1	8	6	-6	3	/
CN(C)S(=O)(=O)c1ccc(NC(=O)CCNC(=O)c2ccco2)cc1	1	1	-4	59*	12	11	0%
COC(=O)C[C@@H]1C[C@@H]2c3cc(NS(C)(=O)=O)ccc3O[C@@H]2[C@H](CO)O1	/	/	-1	/	/	/	/
O=C(O)c1ccccc1NS(=O)(=O)c1ccc2ccccc2c1	-3	2	8	52*	18	0	-1%
COc1ccc(/C=N/Nc2cc(N3CCCC3)nc(N3CCCC3)n2)cc1	-6	-3	1	102*	-7	-6	-9%
CCOC(=O)c1cnc(N)nc1-c1ccccc1	2	0	-1	-2	11	0	/
CC1=C(C#N)c2nc(N)c(C#N)c(C)c2/C1=C\c1ccc(-c2ccccc2C(=O)O)o1	0	10	54*	82*	6	15	-12%
CCc1nnc(NC(=O)COc2ccc3c(c2)OCO3)s1	-1	2	0	100*	-3	0	-1%
Clc1cccc(Cl)c1CN1CCN(c2ncccn2)CC1	-4	3	-5	-2	0	-4	/
COc1cc(/C=C(\C#N)c2nc3ccc(C)cc3[nH]2)cc([N+](=O)[O-])c1O	-6	1	16	61*	8	-8	-17%
Cc1cc(NC(=O)c2ccco2)ncc1NC(=O)CCc1ccccc1	-3	-1	/	5	-12	-3	/
CO[C@@H]1CN(C)C(=O)c2ccc(NC(C)=O)cc2OC[C@H](C)N(C(=O)c2ccc(F)cc2)C[C@@H]1C	/	/	-2	/	/	/	/
O=C(Cc1cccc2ccccc12)NN1C(=O)CSC1=S	0	1	-2	4	3	-2	/
CCN1CCN(Cc2nc(N)nc(Nc3ccc(C)c(C)c3)n2)CC1	-1	2	/	95*	8	0	4%
CC(=O)N(C)c1ccc(N=Nc2c(C)[nH]n(C(N)=S)c2=O)cc1	-11	-5	1	80*	-15	-15	-6%
COc1ccc(N2C(=O)C3C(C2=O)C(C(=O)c2ccc(Cl)cc2)N2CCCC32)cc1 (stereo not drawn)	-2	3	-2	79*	-4	3	-7%
O=C(CCSc1nc(-c2ccco2)cc(C(F)(F)F)n1)NCc1cccs1	3	0	/	-1	1	4	/
COc1cc(NC(=O)COC(=O)CNC(=O)c2ccc(C)cc2)c(C)cc1[N+](=O)[O-]	-2	-7	2	59*	0	2	-4%
Cc1ccc(S(=O)(=O)N(C)CC(=O)NCCCn2ccnc2)cc1	1	1	-6	115*	11	0	-4%
SMILES	MBD2 inh	LEDGF integ inh	CASP6 VEID inh	NSD2 HMT inh	TDP2 absorb	UHRF1 MBD2 ctr	AlphaScreen art
COC(=O)CCCC(=O)NC1CC(C)(C)Cc2c1cnn2-c1ccc(C)cc1 (stereo not drawn)	8	1	-1	55*	-10	1	-1%
CN1C(=O)c2cc(NC(=O)c3cccc(F)c3)ccc2OC[C@H]2O[C@H](CC(=O)NCC3CC3)CC[C@H]21	/	/	2	/	/	/	/
CN(C)c1ccc(/C=C2/C[N+](C)(C)C/C(=C/c3ccc(N(C)C)cc3)C2=O)cc1	-20	-9	8	66*	-7	-42	9.5µM*
CCN(CC)C(=O)c1ccc(/C=C/c2c[nH]c3ccccc23)[n+](C)c1	-50	0	/	36	-8	-175	/
COc1ccc(C(=O)C=Cc2ccc(OCc3ccccc3)c(OC)c2)cc1OC	7	-2	1	0	-7	3	/
O=C(C[C@@H]1C[C@@H]2c3cc(NC(=O)NC4CCCC4)ccc3O[C@@H]2[C@H](CO)O1)NCc1cccnc1	/	/	-1	/	/	/	/
Cc1ccccc1S(=O)(=O)NCC[C@H]1CC[C@H](NC(=O)Nc2cccc(Cl)c2)[C@@H](CO)O1	/	/	1	/	/	/	/
COc1ccccc1N(CC(=O)NCC1CCCO1)C(=O)CNS(=O)(=O)c1ccc(C)cc1 (stereo not drawn)	-1	-3	/	69*	-11	10	0%
O=C(O)CC1S/C(=N/N=C/c2ccc(-c3ccccc3[N+](=O)[O-])o2)NC1=O (stereo not drawn)	3	4	/	91*	0	1	1%
CCOc1cc(C(=O)NCC(=O)N2CCC3(CC2)NCCc2[nH]cnc23)cc(OCC)c1OCC	-8	4	-1	56*	12	-4	0%
CCCNC(=O)N(C)C[C@@H]1Oc2ncc(-c3ccncc3)cc2C(=O)N([C@H](C)CO)C[C@H]1C	/	/	2	/	/	/	/
Cc1ccc(S(=O)(=O)N2CCCC(N3CCOCC3)C2)cc1Cl (stereo not drawn)	6	-3	-1	53*	-16	1	1%
COc1ccc2c(c1)c1nc3ccccc3nc1n2CCn1c(=O)oc2ccccc21	-3	-5	/	58*	5	1	0%
O=C(O)[C@@H]1[C@@H](CO)[C@@H]2Cn3c(ccc(/C=C/c4ccccc4)c3=O)[C@@H]2N1C(=O)C1CCCC1	/	/	1	/	/	/	/
CC(=O)Nc1ccc(SCCC2CCCCN2C)cc1 (stereo not drawn)	5	-2	-9	88*	-9	2	-6%
Cc1ccccc1NC(=O)NC1(C(=O)N2CCOCC2)CCCCC1	2	5	1	6	-7	1	/
COc1ccc(-c2csc(N(CCCN(C)C)C(=O)c3ccccc3Cl)n2)cc1	-9	-1	-28	58*	6	-2	-6%
COc1ccccc1OCC(=O)Nc1ccc(S(=O)(=O)N2CCCC2)cc1	-5	-2	0	69*	15	-2	-2%
